# Bridges are numbered along the chain shown (N, C = ends). Where no end group is shown, it is not given here.
# Experiments:
# [1] = Cytotoxicity dose response, statements of the text not split by assay; format: cell-based; conditions: rat
# [2] = Thioflavin T kinetic assay of amyloid formation; format: physicochemical; conditions: 16 μM peptide, 32 μM ThT, pH 7.4, 25°C, one week (seven days)
# Method in brief: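 HFIP peptide stocks, quantified by A280, were lyophilized 24 hrs and resuspended in 10 mM phosphate, 140 mM KCl, pH 7.4, with 32 μM thioflavin T. Peptide was 16 μM in the main assays and 100 μM in the supplementary set. Run at 25°C without shaking, triplicate wells. Fluorescence read at ex 450/em 485 nm every ten minutes. T50 is the time to half-maximal ThT fluorescence.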
# [3] = Ion mobility mass spectrometry, collision cross sections; format: physicochemical; conditions: for CCS, 1^+2 ion: charge +2, 100 mM ammonium acetate pH 7.5
# Method in brief: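 Lyophilized peptide dissolved in DMSO at 3.2 mM, held 24 hrs at room temperature, then diluted 100-fold in 100 mM ammonium acetate pH 7.5 and directly infused for ion-mobility MS. m/z 350-5000 calibrated with cesium iodide. CCS calibrated daily with polyethylene oxide and tryptic cytochrome c peptides. TWCCS N2→He derived from reduced mobilities in nitrogen using helium calibrant values. Triplicate runs on different days.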
# [4] = monomer, TWCCS N2→He, triplicate on different days
Molecule,EC50 at 24 h [1] [µM],Increase in ThT fluorescence over the time course of the study [2],"CCS, 2^+4 ion ([3]; dimer, charge +4, triplicate on different days) [Å^2]","CCS, 2^+5 ion, second conformation ([3]; dimer, charge +5, lower line of the two conformations, triplicate) [Å^2]","CCS, 1^+2 ion [3, 4] [Å^2]","CCS, 1^+3 ion ([3]; monomer, charge +3, TWCCS N2→He, triplicate on different days) [Å^2]","CCS, 1^+4 ion, second (compact) conformation ([3]; monomer, charge +4, lower line of the two conformations, triplicate) [Å^2]"
"CC[C@H](C)[C@H](NC(=O)[C@H](C)NC(=O)CNC(=O)[C@H](Cc1ccccc1)NC(=O)[C@H](CC(N)=O)NC(=O)[C@H](CC(N)=O)NC(=O)[C@H](CO)NC(=O)[C@H](CO)NC(=O)[C@H](Cc1c[nH]cn1)NC(=O)[C@@H](NC(=O)[C@H](CC(C)C)NC(=O)[C@H](Cc1ccccc1)NC(=O)[C@H](CC(N)=O)NC(=O)[C@H](C)NC(=O)[C@H](CC(C)C)NC(=O)[C@H](CCCNC(=N)N)NC(=O)[C@H](CCC(N)=O)NC(=O)[C@@H](NC(=O)[C@H](C)NC(=O)[C@@H]1CSSC[C@H](NC(=O)[C@@H](N)CCCCN)C(=O)N[C@@H](CC(N)=O)C(=O)N[C@@H]([C@@H](C)O)C(=O)N[C@@H](C)C(=O)N[C@@H]([C@@H](C)O)C(=O)N1)[C@@H](C)O)C(C)C)C(=O)N[C@@H](CC(C)C)C(=O)N[C@@H](CO)C(=O)N[C@@H](CO)C(=O)N[C@H](C(=O)N[C@@H](CC(N)=O)C(=O)N[C@H](C(=O)NCC(=O)N[C@@H](CO)C(=O)N[C@@H](CC(N)=O)C(=O)N[C@H](C(=O)N[C@@H](Cc1ccc(O)cc1)C(N)=O)[C@@H](C)O)C(C)C)[C@@H](C)O [hIAPP, human islet amyloid polypeptide]",27 to 48.1,showed an increase in ThT fluorescence,864.0 ± 9.9,863.0 ± 21.1,544.7 ± 4.6,551.1 ± 8.1,552.9 ± 12.2
"IAPPA25P S28P: an A25P S28P analog of IAPP (KCNTATCATQRLANFLVHSSNNFGPILPSTNVGSNTY; disulfide 2-7; not fully specified (C-terminus); ends not checked; UniProt P10997 34-70, looked up, variant A25P S28P)",–,showed no increase in ThT fluorescence,–,–,550.5 ± 3.8,–,–

# Source: paper PMC7699308 (Biochemistry, 2020)
